Measured values as given in ChEMBL document CHEMBL1151755, “Crystal structure of the peroxisome proliferator-activated receptor gamma (PPARgamma) ligand binding domain complexed with a novel partial agonist: a new region of the hydrophobic pocket could be exploited for drug design” (J Med Chem, 2008).
Active and inactive are the calls of the source. No cut-off for these calls is given here.

Tests used:
Type in all cases: cell-based
Details in all cases: HepG2
[1] = biological target: T1, Bile acid receptor (Homo sapiens) (UniProt Q96RI1); experiment: Increase in transcriptional activity of FXR ligand binding domain expressed in human Hep G2 cells co-transfected with Gal4-DBD by luciferase reporter gene assay
T1 sequence (whole entry): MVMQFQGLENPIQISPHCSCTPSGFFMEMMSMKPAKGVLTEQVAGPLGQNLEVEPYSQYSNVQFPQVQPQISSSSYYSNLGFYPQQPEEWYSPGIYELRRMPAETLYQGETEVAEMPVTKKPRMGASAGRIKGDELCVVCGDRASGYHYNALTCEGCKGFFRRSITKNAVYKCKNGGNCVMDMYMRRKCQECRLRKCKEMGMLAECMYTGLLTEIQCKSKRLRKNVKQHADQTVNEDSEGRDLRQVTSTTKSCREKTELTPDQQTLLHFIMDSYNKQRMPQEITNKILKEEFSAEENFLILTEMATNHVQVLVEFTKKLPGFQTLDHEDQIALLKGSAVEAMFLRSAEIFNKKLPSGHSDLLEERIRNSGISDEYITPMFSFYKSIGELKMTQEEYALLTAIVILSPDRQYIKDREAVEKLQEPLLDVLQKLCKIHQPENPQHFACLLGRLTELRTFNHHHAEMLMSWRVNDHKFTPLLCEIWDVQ
Outline: (§1)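 HepG2 cells transfected for 4 h by calcium phosphate coprecipitation with 100 ng pGal4UAS-luciferase, 50 ng Gal4-LBD receptor vector and 300 ng CMV-β-galactosidase plasmid for normalization. Cells were washed in PBS, then refed with serum-free DMEM/F-12 containing penicillin/streptomycin and compound or 0.1% ethanol vehicle for 20 h. Luciferase read-out was normalized to β-galactosidase. Experiments were repeated at least three times.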

[2] = biological target: T2, Hepatocyte nuclear factor 4-alpha (Homo sapiens) (UniProt P41235); experiment: Increase in transcriptional activity of HNF-4alpha ligand binding domain expressed in human Hep G2 cells co-transfected with Gal4-DBD by luciferase reporter gene assay; outline: as §1
T2 sequence (whole entry): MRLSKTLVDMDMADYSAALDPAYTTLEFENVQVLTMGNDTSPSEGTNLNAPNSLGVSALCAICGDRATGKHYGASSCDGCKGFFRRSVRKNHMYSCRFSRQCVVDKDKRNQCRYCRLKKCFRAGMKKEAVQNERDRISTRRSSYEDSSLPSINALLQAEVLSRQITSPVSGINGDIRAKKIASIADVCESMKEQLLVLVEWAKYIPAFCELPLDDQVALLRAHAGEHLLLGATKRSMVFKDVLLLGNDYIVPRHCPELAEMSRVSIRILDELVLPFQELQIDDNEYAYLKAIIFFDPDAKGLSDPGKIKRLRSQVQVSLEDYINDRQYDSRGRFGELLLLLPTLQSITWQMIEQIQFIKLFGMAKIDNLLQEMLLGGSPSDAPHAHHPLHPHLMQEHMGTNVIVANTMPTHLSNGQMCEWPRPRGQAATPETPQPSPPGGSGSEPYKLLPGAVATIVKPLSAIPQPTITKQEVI

[3] = biological target: T3, Oxysterols receptor LXR-beta (Homo sapiens) (UniProt P55055); experiment: Increase in transcriptional activity of LXRbeta ligand binding domain expressed in human Hep G2 cells co-transfected with Gal4-DBD by luciferase reporter gene assay; outline: as §1
T3 sequence (whole entry): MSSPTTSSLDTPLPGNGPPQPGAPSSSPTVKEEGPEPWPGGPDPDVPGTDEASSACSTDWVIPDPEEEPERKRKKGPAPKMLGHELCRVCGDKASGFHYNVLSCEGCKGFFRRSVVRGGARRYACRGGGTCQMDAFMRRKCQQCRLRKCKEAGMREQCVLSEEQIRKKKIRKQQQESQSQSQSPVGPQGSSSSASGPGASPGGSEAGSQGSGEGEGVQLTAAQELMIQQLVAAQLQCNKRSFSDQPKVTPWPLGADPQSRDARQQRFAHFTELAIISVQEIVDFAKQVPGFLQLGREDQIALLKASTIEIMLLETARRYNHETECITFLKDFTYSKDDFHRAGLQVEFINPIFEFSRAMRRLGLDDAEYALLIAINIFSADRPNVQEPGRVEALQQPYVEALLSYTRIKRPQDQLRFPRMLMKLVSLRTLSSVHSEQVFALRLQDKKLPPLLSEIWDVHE

[4] = biological target: T4, Peroxisome proliferator-activated receptor delta (Homo sapiens) (UniProt Q03181); experiment: Increase in transcriptional activity of human PPARbeta/delta ligand binding domain expressed in human Hep G2 cells co-transfected with Gal4-DBD by luciferase reporter gene assay; outline: as §1
T4 sequence (whole entry): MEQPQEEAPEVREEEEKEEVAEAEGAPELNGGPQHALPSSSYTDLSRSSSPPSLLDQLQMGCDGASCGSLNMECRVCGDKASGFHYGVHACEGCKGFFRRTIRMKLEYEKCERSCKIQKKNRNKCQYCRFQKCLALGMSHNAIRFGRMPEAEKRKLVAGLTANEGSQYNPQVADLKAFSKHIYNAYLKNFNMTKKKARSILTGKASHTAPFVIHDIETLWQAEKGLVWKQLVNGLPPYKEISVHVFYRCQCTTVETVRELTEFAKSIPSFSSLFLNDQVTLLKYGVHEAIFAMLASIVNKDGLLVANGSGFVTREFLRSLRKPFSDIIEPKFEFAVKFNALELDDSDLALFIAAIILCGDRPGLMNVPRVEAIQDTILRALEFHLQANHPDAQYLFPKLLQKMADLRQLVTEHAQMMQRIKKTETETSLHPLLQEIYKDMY

[5] = biological target: T5, Retinoic acid receptor alpha (Homo sapiens) (UniProt P10276); experiment: Increase in transcriptional activity of RARalpha ligand binding domain expressed in human Hep G2 cells co-transfected with Gal4-DBD by luciferase reporter gene assay; outline: as §1
T5 sequence (whole entry): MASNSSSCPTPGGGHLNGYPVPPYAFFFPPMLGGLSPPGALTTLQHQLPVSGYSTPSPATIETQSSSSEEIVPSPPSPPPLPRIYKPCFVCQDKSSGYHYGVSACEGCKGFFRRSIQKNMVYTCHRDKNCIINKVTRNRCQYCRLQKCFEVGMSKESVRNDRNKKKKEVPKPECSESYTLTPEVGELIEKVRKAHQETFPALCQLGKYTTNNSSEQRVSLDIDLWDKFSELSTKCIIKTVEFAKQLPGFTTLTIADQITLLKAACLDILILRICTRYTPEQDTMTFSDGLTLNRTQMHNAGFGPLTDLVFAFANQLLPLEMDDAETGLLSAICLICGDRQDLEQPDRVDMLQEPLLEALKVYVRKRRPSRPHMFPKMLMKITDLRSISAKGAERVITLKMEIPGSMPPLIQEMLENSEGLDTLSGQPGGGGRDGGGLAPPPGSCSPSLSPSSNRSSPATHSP

Activity [1]	Activity [2]	Activity [3]	Activity [4]	Activity [5]	Structure (SMILES)
inactive	inactive	inactive	inactive	inactive	O=C(O)[C@@H](Cc1ccccc1)Oc1ccc(-c2ccccc2)cc1
inactive	inactive	inactive	inactive	inactive	O=C(O)[C@H](Cc1ccccc1)Oc1ccc(-c2ccccc2)cc1
